pIC50, pKi: −log10 of the molar value. Active and inactive are the calls of the source. The rule behind the calls is not given here.
Tests used:
[1] = biological target: T1, Alkaline ceramidase 3 (Mus musculus) (UniProt Q9D099); assay: Inhibition of ACER3 in ASAH2-null intact mouse embryonic fibroblast cell assessed as reduction in sphingomyelin level incubated for 3 hrs by LC-MS analysis; details: MEF
T1 sequence (whole entry): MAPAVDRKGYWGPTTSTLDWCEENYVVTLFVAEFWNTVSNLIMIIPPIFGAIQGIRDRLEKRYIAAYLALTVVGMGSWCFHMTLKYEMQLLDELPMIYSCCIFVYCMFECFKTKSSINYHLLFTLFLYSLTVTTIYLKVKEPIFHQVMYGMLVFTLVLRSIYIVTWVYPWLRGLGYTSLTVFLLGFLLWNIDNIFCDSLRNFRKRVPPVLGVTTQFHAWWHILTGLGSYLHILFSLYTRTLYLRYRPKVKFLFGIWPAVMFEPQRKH
Method in brief: (§1)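 ASAH2-null MEF seeded at 0.2x10^6 cells/mL, grown 24 h, then given 50 μM compound or vehicle in DMEM 10% FBS for 3 h. Cells washed with PBS, lipids extracted and quantified by LC/MS. Mean ± SD from two experiments with triplicates; unpaired two-tailed t-test versus vehicle.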

[2] = biological target: T1, Alkaline ceramidase 3 (Mus musculus); assay: Inhibition of ACER3 in ASAH2-null intact mouse embryonic fibroblast cell assessed as reduction in sphingosine level incubated for 3 hrs by LC-MS analysis; details: MEF; method in brief: as §1
[3] = biological target: T1, Alkaline ceramidase 3 (Mus musculus); assay: Inhibition of ACER3 in ASAH2-null mouse intact embryonic fibroblast using RBM14C16 fluorogenic substrate measured at pH 9 for 3 hrs by fluorescence spectrophotometry; details: MEF
Method in brief: (§2)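 Intact MEF (ASAH2-null or wild type) seeded at 2x10^4 cells/well 24 h before the assay. Then given RBM14C16 (10 μM) plus a range of compound concentrations, added together, in DMEM 10% FBS for 3 h at 37 °C. Stopped with MeOH, oxidized with NaIO4 at pH 10.6, umbelliferone fluorescence read at 355/460 nm. Normalized to SRB protein; three experiments in triplicate.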

[4] = biological target: T1, Alkaline ceramidase 3 (Mus musculus); assay: Inhibition of ACER3 in ASAH2-null mouse embryonic fibroblast lysate using RBM14C16 fluorogenic substrate measured at pH 9 in presence of Ca2+ by fluorescence spectrophotometry; format: subcellular; details: MEF, time 3.0 hrs
Method in brief: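 Lysate of ASAH2-null MEF (25 μg protein) in 50 mM HEPES, 1 mM CaCl2, pH 9, incubated 3 h at 37 °C with RBM14C16 and test compound. Stopped with MeOH, then NaIO4 in glycine-NaOH pH 10.6, 1 h at 37 °C in dark. Fluorescence read at ex 355/em 460 nm against enzyme-free blanks. Triplicates.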

[5] = biological target: T2, Alkaline ceramidase 3 (Mus musculus, UniProt Q9D099); assay: Non-competitive inhibition of ACER3 in ASAH2-null mouse embryonic fibroblast lysate using RBM14C16 as substrate; format: subcellular
T2 sequence (Q9D099 whole entry): T1 sequence (whole entry)
Method in brief: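 Kinetics used ASAH2-null MEF lysate (25 μg) in 50 mM HEPES, 1 mM CaCl2, pH 9. RBM14C16 at 5, 10, 20 and 40 μM, with varied inhibitor amounts. Ki taken from the slopes of double-reciprocal regression lines at each inhibitor concentration. Four experiments in triplicate.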

[6] = biological target: T1, Alkaline ceramidase 3 (Mus musculus); assay: Inhibition of ACER3 in ASAH2-null intact mouse embryonic fibroblast cell assessed as increase in total […] incubated for 3 hrs by LC-MS analysis; details: MEF; method in brief: as §1
[7] = biological target: T3, Acid ceramidase (Homo sapiens, UniProt Q13510); assay: (§3) Inhibition of human ASAH1 stably over expressed in human intact A-375 cells using RBM14C12 fluorogenic substrate measured at pH 4.5 by fluorescence spectrophotometry; format: cell-based
T3 sequence (Q13510 whole entry): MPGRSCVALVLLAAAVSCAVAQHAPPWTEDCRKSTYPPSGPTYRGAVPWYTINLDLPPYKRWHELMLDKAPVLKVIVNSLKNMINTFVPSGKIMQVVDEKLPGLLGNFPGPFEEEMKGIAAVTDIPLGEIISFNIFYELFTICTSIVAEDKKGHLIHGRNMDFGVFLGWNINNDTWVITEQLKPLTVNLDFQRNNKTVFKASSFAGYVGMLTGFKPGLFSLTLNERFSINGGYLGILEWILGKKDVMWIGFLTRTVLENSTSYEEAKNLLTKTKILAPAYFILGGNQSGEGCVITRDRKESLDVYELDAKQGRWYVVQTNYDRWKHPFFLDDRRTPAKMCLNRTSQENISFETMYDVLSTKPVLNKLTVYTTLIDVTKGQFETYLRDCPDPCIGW
Method in brief: (§4)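 A375 cells with doxycycline-inducible AC, induced with 1 μg/mL doxycycline for 24 h. Intact cells (2x10^4/well) given RBM14C12 (10 μM) plus compounds in a range of concentrations in DMEM 10% FBS for 3 h at 37 °C. NaIO4 oxidation at pH 10.6, fluorescence at 355/460 nm, normalized to SRB protein. Three experiments in triplicate.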

[8] = biological target: Neutral ceramidase (Mus musculus) (UniProt Q9JHE3); assay: Inhibition of ASAH2 in wild type mouse intact embryonic fibroblast using RBM14C16 fluorogenic substrate measured at pH 7.5 incubated for 3 hrs by fluorescence spectrophotometry; details: MEF; method in brief: as §2
[9] = biological target: T4, Acid ceramidase (Homo sapiens) (UniProt Q13510); assay: Inhibition of human ASAH1 stably over expressed in human A-375 cell lysate using RBM14C12 fluorogenic substrate measured at 1:1 compound to substrate molar ratio at pH 4.5 by fluorescence spectrophotometry; format: subcellular
T4 sequence (whole entry): T3 sequence (Q13510 whole entry)

[10] = biological target: T1, Alkaline ceramidase 3 (Mus musculus); assay: Inhibition of ACER3 in ASAH2-null intact mouse embryonic fibroblast cell assessed as reduction in glucosylceramide level incubated for 3 hrs by LC-MS analysis; details: MEF; method in brief: as §1
[11] = biological target: T5, Neutral ceramidase (Homo sapiens, UniProt Q9NR71); assay: Inhibition of human ASAH2 transiently over expressed in human HT29 cell lysate using RBM14C24 fluorogenic substrate measured at >40 uM at pH 7.4 by fluorescence spectrophotometry; details: HT-29, dose microM >40
[12] = biological target: T4, Acid ceramidase (Homo sapiens); assay: Inhibition of human ASAH1 stably over expressed in human A-375 cell lysate using RBM14C12 fluorogenic substrate measured at 40 uM at pH 4.5 by fluorescence spectrophotometry; format: subcellular
Method in brief: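 Lysate of doxycycline-induced AC-overexpressing A375 cells (25 μg) in 25 mM sodium acetate pH 4.5, with RBM14C12 (10 μM) and a range of compound concentrations, 3 h at 37 °C. NaIO4/glycine-NaOH pH 10.6 development, fluorescence at 355/460 nm. Mean ± SEM from three to four experiments in triplicate.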

[13] = biological target: T5, Neutral ceramidase; assay: Inhibition of human ASAH2 stably over expressed in human A-375 cell lysate using RBM14C24 fluorogenic substrate measured at 20 uM at pH 7.5 by fluorescence spectrophotometry; format: subcellular
[14] = biological target: T5, Neutral ceramidase; assay: Inhibition of human ASAH2 transiently over expressed in human HT-29 cell lysate using RBM14C24 fluorogenic substrate measured at pH 7.4 by fluorescence spectrophotometry
[15] = biological target: T5, Neutral ceramidase; assay: Non-competitive inhibition of recombinant ASAH2 stably over expressed in human A-375 cell lysate using RBM14C24 as substrate; format: subcellular
[16] = biological target: T5, Neutral ceramidase; assay: Inhibition of human ASAH2 recombinant enzyme using RBM14C16 fluorogenic substrate measured at 5 uM at pH 7.5 by fluorescence spectrophotometry
[17] = biological target: T4, Acid ceramidase (Homo sapiens); assay: as §3; format: cell-based; details: time 3.0 hrs; method in brief: as §4
[18] = biological target: T5, Neutral ceramidase; assay: Inhibition of human ASAH2 recombinant enzyme using RBM14C16 fluorogenic substrate measured at 20:1 substrate to compound molar ratio at pH 7.5 by fluorescence spectrophotometry

Neutral ceramidase (Mus musculus), sequence (Q9JHE3 whole entry): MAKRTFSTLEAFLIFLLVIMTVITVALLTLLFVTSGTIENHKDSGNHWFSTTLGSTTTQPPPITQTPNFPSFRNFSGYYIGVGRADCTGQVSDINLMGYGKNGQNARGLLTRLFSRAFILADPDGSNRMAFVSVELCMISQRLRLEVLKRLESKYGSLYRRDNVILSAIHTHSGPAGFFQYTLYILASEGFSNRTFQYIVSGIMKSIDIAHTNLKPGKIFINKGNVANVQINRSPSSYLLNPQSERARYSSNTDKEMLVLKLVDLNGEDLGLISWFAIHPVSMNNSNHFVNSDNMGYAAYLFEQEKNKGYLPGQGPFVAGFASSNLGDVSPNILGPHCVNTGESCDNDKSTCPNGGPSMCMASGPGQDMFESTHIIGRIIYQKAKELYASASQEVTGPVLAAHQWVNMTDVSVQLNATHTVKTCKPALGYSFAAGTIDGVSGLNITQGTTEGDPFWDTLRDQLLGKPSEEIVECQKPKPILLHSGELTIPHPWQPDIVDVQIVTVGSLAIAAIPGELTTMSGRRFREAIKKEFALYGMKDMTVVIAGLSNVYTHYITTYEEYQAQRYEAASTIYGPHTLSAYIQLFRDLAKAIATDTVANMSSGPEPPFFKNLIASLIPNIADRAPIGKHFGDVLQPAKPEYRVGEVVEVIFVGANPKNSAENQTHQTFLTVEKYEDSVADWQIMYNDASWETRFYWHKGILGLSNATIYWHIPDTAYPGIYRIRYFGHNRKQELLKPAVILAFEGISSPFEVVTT
T5 sequence (Q9NR71 whole entry): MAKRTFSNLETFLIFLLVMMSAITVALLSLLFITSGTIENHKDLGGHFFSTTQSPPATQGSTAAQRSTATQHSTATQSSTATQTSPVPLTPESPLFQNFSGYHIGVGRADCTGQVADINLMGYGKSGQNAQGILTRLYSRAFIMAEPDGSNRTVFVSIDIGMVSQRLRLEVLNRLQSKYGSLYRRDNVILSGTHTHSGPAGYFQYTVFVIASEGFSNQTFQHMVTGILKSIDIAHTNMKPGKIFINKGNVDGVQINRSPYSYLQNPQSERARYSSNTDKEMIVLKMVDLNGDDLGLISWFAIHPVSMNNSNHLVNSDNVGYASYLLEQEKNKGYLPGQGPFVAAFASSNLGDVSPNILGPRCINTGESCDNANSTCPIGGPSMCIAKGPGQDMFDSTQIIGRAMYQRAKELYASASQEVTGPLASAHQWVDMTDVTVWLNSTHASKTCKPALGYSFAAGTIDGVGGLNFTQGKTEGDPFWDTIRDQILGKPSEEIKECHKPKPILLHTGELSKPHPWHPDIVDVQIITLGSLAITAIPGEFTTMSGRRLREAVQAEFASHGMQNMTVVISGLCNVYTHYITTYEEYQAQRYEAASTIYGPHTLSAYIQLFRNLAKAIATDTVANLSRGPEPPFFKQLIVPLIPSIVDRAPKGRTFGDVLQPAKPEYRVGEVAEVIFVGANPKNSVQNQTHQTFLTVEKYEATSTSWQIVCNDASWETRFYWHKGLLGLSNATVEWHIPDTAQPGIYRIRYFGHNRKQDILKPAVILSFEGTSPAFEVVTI

Compound | inhibition [1] | inhibition [2] | inhibition [3] | inhibition [4] | pKi [5] | fold change (FC) [6] | pIC50 [7] | inhibition [8] | inhibition [9] | inhibition [10] | inhibition [11] [%] | inhibition [12] | inhibition [13] | inhibition [14] | pKi [15] | inhibition [16] | inhibition [17] | inhibition [18]
CCCCCCCCCCCC/C=C/[C@@H](O)[C@@H](C)NC(=O)c1ccc(OCCCCOCOC)cc1 | inactive | inactive | Active | Dose-Dependent Effect | 4.46 | 1.5 | < 3.70 | Active | inactive | inactive |  |  |  |  |  |  |  | 
CCCCCCCCCCCC/C=C/[C@@H](O)[C@@H](C)NC(=O)c1ccc(OCCCOCOC)cc1 | inactive | inactive | Active | Dose-Dependent Effect | 4.59 | 1.5 | < 3.70 | Active | inactive | inactive | 50 | Active | inactive | Dose-Dependent Effect | 5.27 |  |  | 
CCCCCCCCCCCC/C=C/[C@@H](O)[C@@H](C)NC(=O)c1ccc(CCCCCCC)cc1 |  |  | inactive |  |  |  |  | inactive | inactive |  |  | Active | Active | inactive | 6.10 | Active | inactive | Active
